Data on 38 molecules can be found in ChEMBL document CHEMBL3352274, “Oxadiazoles and thiadiazoles: novel α-glucosidase inhibitors” (Bioorg Med Chem, 2014).

A short description of test [1]: Inhibition of alpha-glucosidase (unknown origin) using p-nitrophenyl-alpha-D-glucopyranoside substrate measured up to 30 mins by multiplate spectrophotometry. Also on record: species or system Homo sapiens. The essentials: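 Enzyme 0.2 U/mL in phosphate buffered saline, preincubated with test compounds at various concentrations, 15 min, 37 °C. Assay in 0.1 M phosphate buffer pH 6.8 at 37 °C. Triplicate reactions, acarbose as standard. % inhibition = 100 − (OD test/OD control) × 100. IC50 by enzyme kinetics fitting.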

The target in test [2] is Carbonic anhydrase 2 (Bos taurus) (UniProt P00921). The test is described as follows: Inhibition of carbonic anhydrase 2 (unknown origin) using 4-NPA substrate after 15 mins by spectrophotometry.
A short description of test [3]: Competitive inhibition of alpha-glucosidase (unknown origin) by Lineweaver-Burk plot. More on the design: species or system Homo sapiens. The essentials: (§1)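 Mode of inhibition from Lineweaver–Burk plots (1/rate vs 1/substrate concentration) at varying inhibitor concentrations, tracking Km and Vmax. Ki from secondary re-plots of Lineweaver–Burk slopes vs inhibitor concentration and from Dixon plots (1/rate vs inhibitor concentration). Each point mean of three experiments.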

For test [4], the system named is 3T3. Description: Cytotoxicity against […] 3T3 cells by MTT assay. The settings on record: Mus musculus, NIH3T3. (In general: Formazan colour is commonly taken as a measure of viable cells.)
Test [5] concerns Serpentes. Description: (§2) Inhibition of snake venom phosphodiesterase 1 using bis(p-nitrophenyl) phosphate substrate after 30 mins by spectrophotometry. Also on record: concentration or dose not given beside the values. The essentials: (§3)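 Assayed in 33 mM Tris–HCl buffer (pH 8.8) with 30 mM Mg-acetate as co-factor, 0.000742 U of enzyme and 0.33 mM substrate. After 30 min of incubation, activity was followed at 37 °C as p-nitrophenol release at 410 nm. Initial rates were taken as change in OD/min. All reactions were run in triplicate, with EDTA as positive control.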

The nature of test [6]: as §2. More on the design: species or system Serpentes. The essentials: as §3
Test [7] in a line: Non-competitive inhibition of alpha-glucosidase (unknown origin) by Lineweaver-Burk plot. More on the design: species or system Homo sapiens. The essentials: as §1

A word on the IC50: it is the midpoint of a concentration-inhibition curve. Turning to `COc1ccc(C(=O)CSc2nnc(-c3ccccc3)o2)cc1`, the IC50 entry in test [1] is recorded as “Not Active”. For the molecule `O=C(CSc1nnc(-c2ccccc2)o1)c1ccc(Cl)c(Cl)c1`, the concentration for half-maximal inhibition (IC50) in test [1] (read-out: IC50) was found to be 74.2 µM. `O=C(CSc1nnc(-c2cccnc2)o1)c1ccc(Br)cc1`: the IC50 result in test [1] is “Not Active”. The same measure, in the same setting: the value for `O=C(CSc1nnc(-c2ccc(Cl)cc2)o1)c1ccc(Cl)cc1` was “Not Active”.

As for `O=C(CSc1nnc(-c2ccc(Cl)cc2)o1)c1cc2ccccc2oc1=O`, the concentration for half-maximal inhibition (IC50) entry in test [1] was “Not Active”. As to `COc1ccccc1C(=O)CSc1nnc(-c2ccc(Cl)cc2)o1`, the IC50 in test [1] (read-out: IC50) came out at 81.6 µM. On to `O=C(CSc1nnc(-c2ccc(Cl)cc2)o1)c1ccc(-c2ccccc2)cc1`, for which the IC50 result in test [1] is given as “Not Active”.

For the molecule `O=C(CSc1nnc(SCC(=O)c2ccc([N+](=O)[O-])cc2)s1)c1ccc([N+](=O)[O-])cc1`, in test [1], the IC50 result was “Not Active”. Turning to `O=C(CSc1nnc(-c2cccnc2)o1)c1ccc(-c2ccccc2)cc1`, the IC50 in test [1] (read-out: IC50) is 125 µM. On to `O=C(CSc1nnc(-c2cccnc2)o1)c1cccc(F)c1`, for which the IC50 entry in test [1] was “Not Active”.

With `O=C(CSc1nnc(SCC(=O)c2ccc(-c3ccccc3)cc2)s1)c1ccc(-c2ccccc2)cc1`, the IC50 in test [1] (read-out: IC50) is 51.8 µM. As to `O=C(CSc1nnc(SCC(=O)c2cccc(F)c2)s1)c1cccc(F)c1`, in test [1] (read-out: IC50), the IC50 came out at 24.6 µM.

Usually inhibition stands for the percentage by which the read-out fell short of the control. As a reminder, the Ki is a measure of affinity in units of concentration, obtained from inhibition or displacement. As to `O=C(CSc1nnc(SCC(=O)c2ccccc2)s1)c1ccccc1`, the IC50 entry in test [2] is “Not Active”; in test [4], > 30 µM; in test [1] (read-out: IC50) it was 10.8 µM; in test [6], “Not Active”. The inhibition in test [2] is 33.8%; in test [5], 12.3%. This molecule also registered a Ki in test [3] of 6 µM. With `O=C(CSc1nnc(-c2cccnc2)o1)c1cc2ccccc2oc1=O`, in test [1], the concentration for half-maximal inhibition (IC50) result is listed as “Not Active”. Consider `O=C(CSc1nnc(-c2cccnc2)o1)c1cccc(O)c1`, for which the 50% inhibitory concentration (IC50) entry in test [1] was “Not Active”. `C[C@H]1O[C@H](O[C@H]2[C@H](O)[C@@H](O)[C@@H](O[C@H]3[C@H](O)[C@@H](O)C(O)O[C@@H]3CO)O[C@@H]2CO)[C@H](O)[C@@H](O)[C@@H]1N[C@H]1C=C(CO)[C@@H](O)[C@H](O)[C@H]1O` (some centres undefined) [ACARBOSE]: in test [3], the affinity corresponds to a Ki of 890 µM. Further, the IC50 in test [1] (read-out: IC50) was found to be 937 µM. `O=C(CSc1nnc(-c2ccccc2)o1)c1ccc(Cl)cc1`: the half-maximal inhibitory concentration (IC50) entry in test [1] is “Not Active”.

For `O=C(CSc1nnc(SCC(=O)c2cccc(O)c2)s1)c1cccc(O)c1`, the IC50 entry in test [2] is “Not Active”; in test [4], > 30 µM; in test [1] (read-out: IC50), 20.4 µM; in test [6], “Not Active”. The inhibition in test [2] was determined as 42.9%; in test [5], 4.6%. In addition, the Ki in test [7] is 14.3 µM. For the molecule `COc1ccc(C(=O)CSc2nnc(-c3ccc(Cl)cc3)o2)cc1`, the IC50 entry in test [1] is recorded as “Not Active”. In the case of `COc1cccc(C(=O)CSc2nnc(-c3ccc(Cl)cc3)o2)c1`, the IC50 entry in test [1] is reported as “Not Active”.

As for `O=C(CSc1nnc(-c2cccnc2)o1)c1ccc([N+](=O)[O-])cc1`, in test [1], the half-maximal inhibitory concentration (IC50) result is “Not Active”. Turning to `COc1ccc(C(=O)CSc2nnc(-c3ccc(OCc4ccccc4)cc3)o2)cc1`, the half-inhibitory concentration (IC50) result in test [1] is “Not Active”. In the case of `O=C(CSc1nnc(SCC(=O)c2ccc(Br)cc2)s1)c1ccc(Br)cc1`, the half-maximal inhibitory concentration (IC50) in test [1] (read-out: IC50) stood at 166 µM.

In the case of `O=C(CSc1nnc(-c2ccccc2)o1)c1ccc(Br)cc1`, the IC50 result in test [1] is reported as “Not Active”. Same read-out and setting: the value for `O=C(CSc1nnc(-c2ccccc2)o1)c1cccc(F)c1` was “Not Active”. Consider `COc1ccccc1C(=O)CSc1nnc(-c2ccc(OCc3ccccc3)cc2)o1`, for which the half-inhibitory concentration (IC50) result in test [2] is “Not Active”; in test [4] it was > 30 µM; in test [1] (read-out: IC50), 11.8 µM; in test [6], “Not Active”. The inhibition is 33% in test [2] and 8.5% in test [5]. The Ki in test [7] was 4.36 µM. Regarding `O=C(CSc1nnc(-c2ccc(OCc3ccccc3)cc2)o1)c1cccc(O)c1`, the IC50 entry is “Not Active” in test [2], > 30 µM in test [4], 17.9 µM in test [1] (read-out: IC50) and “Not Active” in test [6]. Besides, the inhibition is 48.2% in test [2] and 1.8% in test [5]. The molecule also came in with a Ki in test [7] of 11.2 µM.

On to `COc1cccc(C(=O)CSc2nnc(-c3ccccc3)o2)c1`, for which the half-maximal inhibitory concentration (IC50) in test [1] (read-out: IC50) was determined as 184 µM.

Take `O=C(CSc1nnc(-c2ccccc2)o1)c1cccc(O)c1`: the IC50 in test [1] (read-out: IC50) was 112 µM. On to `O=C(CSc1nnc(-c2ccccc2)o1)c1cccc(Cl)c1`, for which the IC50 entry in test [1] is recorded as “Not Active”.

Regarding `O=C(CSc1nnc(-c2ccc(Cl)cc2)o1)c1cccc(F)c1`, in test [1] (read-out: IC50), the IC50 is 49.1 µM.

Consider `COc1ccc(C(=O)CSc2nnc(SCC(=O)c3ccc(OC)cc3)s2)cc1`, for which, in test [1], the concentration for half-maximal inhibition (IC50) result is reported as “Not Active”. `O=C(CSc1nnc(SCC(=O)c2ccc(Cl)cc2)s1)c1ccc(Cl)cc1`: the IC50 result in test [1] is recorded as “Not Active”. For `O=C(CSc1nnc(-c2ccc(Cl)cc2)o1)c1cccc(O)c1`, the IC50 entry in test [2] is “Not Active”; in test [4], > 30 µM; in test [1] (read-out: IC50) it was 24.1 µM; in test [6], “Not Active”. Besides, the inhibition was found to be 9% in test [2] and 26% in test [5]. This molecule displayed an inhibition constant (Ki) in test [7] of 12 µM. As for `O=C(CSc1nnc(SCC(=O)c2ccc(Cl)c(Cl)c2)s1)c1ccc(Cl)c(Cl)c1`, the 50% inhibitory concentration (IC50) result in test [1] is “Not Active”. Same read-out and setting: the value for `O=C(CSc1nnc(-c2cccnc2)o1)c1ccc(Cl)cc1` was “Not Active”.

Regarding `COc1ccccc1C(=O)CSc1nnc(SCC(=O)c2ccccc2OC)s1`, the IC50 in test [1] (read-out: IC50) was determined as 94.3 µM. For `O=C(CSc1nnc(-c2ccc(Cl)cc2)o1)c1cccc(Cl)c1`, the IC50 result in test [1] is listed as “Not Active”.
